Measured values: article PMC8841436 (Clinical and Translational Science, 2021)

Tests used:
[1] = tested on: experimental autoimmune encephalomyelitis; assay: Experimental autoimmune encephalomyelitis; format: in vivo; conditions: EAE mouse model; unpublished data
[2] = Plasma pharmacokinetics, part A; format: in vivo, human; conditions: for half-life / Tmax / AUC(0-inf) / AUC(0-t) / Cmax: human, in vivo
[3] = Urine pharmacokinetics, 60 mg cohort part A; format: in vivo, human
[4] = tested on: lymphocyte subpopulations (T/B/NK/monocyte counts); assay: Flow cytometry analysis of immune cell subsets in whole blood, part B; format: in vivo, human
Procedure, shortened: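 Healthy volunteers got oral liquid test compound (7.5, 15, 30, 60 or 90 mg) or matching placebo once daily for 10 days, fasted. Whole blood was drawn predose on days 1, 4 and 10. Flow cytometry counted T, B, NK and monocytes with CD3, CD4, CD8, CD14, CD19 and CD16/56 antibodies. Naïve (CD19+ CD27-) and memory (CD19+ CD27+) B cells were also counted. Error bars are SD.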

[5] = Plasma pharmacokinetics, part B; conditions: human, in vivo, n = 8
healthy volunteers = assay: Phase 1 safety and tolerability; format: in vivo, human; conditions: for Diarrhea, participants with adverse event / Headache, participants with adverse event: part B MAD
[6] = Plasma protein binding by equilibrium dialysis; format: in vitro ADME; conditions: human
[7] = 7.5 mg q.d. 10 days, 8 participants
[8] = 15 mg q.d. 10 days, 8 participants
[9] = 30 mg q.d. 10 days, 8 participants
[10] = 60 mg q.d. 10 days, 8 participants
[11] = 90 mg q.d. 10 days, 8 participants
[12] = all tolebrutinib doses, 40 participants

Compound: C=CC(=O)N1CCC[C@@H](n2c(=O)n(-c3ccc(Oc4ccccc4)cc3)c3c(N)nccc32)C1 [tolebrutinib]
- Protection from disease induction [1]: dose‐dependent protection
- half‐life (mean) ([2]; after oral administration, fasting, across doses): 1.5 to 2 h
- Dose proportionality of exposure ([2]; dose levels between 15 and 60 mg): approximately dose proportional
- half-life ([2]; half‐life, plasma, as summarised in CSF section): 1.5 to 2 h
- Tmax ([2]; po): ~1 h
- AUC(0-inf) ([2]; po, 5 mg): 1.39 ng·h/mL
- AUC(0-t) ([2]; po, 5 mg): 0.57 ng·h/mL
- Cmax ([2]; po, 5 mg): 0.369 ng/mL
- Tmax ([2]; po, 5 mg): 1 h
- half-life ([2]; po, 5 mg, t 1/2, SAD, single oral 5 mg, fasting, mean, n = 6): 1.92 h
- AUC(0-inf) ([2]; po, 15 mg): 4.06 ng·h/mL
- AUC(0-t) ([2]; po, 15 mg): 3.67 ng·h/mL
- Cmax ([2]; po, 15 mg): 1.97 ng/mL
- Tmax ([2]; po, 15 mg): 1 h
- half-life ([2]; po, 15 mg, t 1/2, SAD, single oral 15 mg, fasting, mean, n = 6): 1.39 h
- AUC(0-inf) ([2]; po, 30 mg): 6.46 ng·h/mL
- AUC(0-t) ([2]; po, 30 mg): 6.04 ng·h/mL
- Cmax ([2]; po, 30 mg): 3.12 ng/mL
- Tmax ([2]; po, 30 mg): 1 h
- half-life ([2]; po, 30 mg, t 1/2, SAD, single oral 30 mg, fasting, mean, n = 6): 1.47 h
- AUC(0-inf) ([2]; po, 60 mg): 15.9 ng·h/mL
- AUC(0-t) ([2]; po, 60 mg): 15.6 ng·h/mL
- Cmax ([2]; po, 60 mg): 6.89 ng/mL
- Tmax ([2]; po, 60 mg): 1.5 h
- half-life ([2]; po, 60 mg, t 1/2, SAD, single oral 60 mg, fasting, mean, n = 6): 1.67 h
- AUC(0-inf) ([2]; po, 120 mg): 62.6 ng·h/mL
- AUC(0-t) ([2]; po, 120 mg): 61.6 ng·h/mL
- Cmax ([2]; po, 120 mg): 32.3 ng/mL
- Tmax ([2]; po, 120 mg): 1 h
- half-life ([2]; po, 120 mg, t 1/2, SAD, single oral 120 mg, fasting, mean, n = 6): 2.18 h
- Dose proportionality of Cmax and AUC (power model) ([2]; single doses 5 to 120 mg): more than dose proportional
- CL renal ([3]; human, urine, po, 60 mg): ~5 mL/min
- total mean amount recovered unchanged in urine ([3]; single oral 60 mg, fasted, after 12 h): 4.2 µg
- circulating total B cell levels (both naïve and memory B cells) ([4]; day 4 and day 10, all part B cohorts): Elevated
- B cell depletion ([4]; part B MAD): did not result in B cell depletion
- other immune cell populations: T cells (total CD3, CD4, CD8), monocytes, NK ([4]; part B MAD): No changes
- AUC ([5]; 7.5 mg, AUC0‐24, MAD 7.5 mg q.d., Day 1, mean): 2.12 ng·h/mL
- AUC ([5]; 7.5 mg, AUC0‐24, MAD 7.5 mg q.d., Day 10, mean): 3.07 ng·h/mL
- Cmax ([5]; 7.5 mg, MAD 7.5 mg q.d., Day 1, mean): 1.17 ng/mL
- Cmax ([5]; 7.5 mg, MAD 7.5 mg q.d., Day 10, mean): 1.32 ng/mL
- Tmax ([5]; 7.5 mg, MAD 7.5 mg q.d., Day 1, median (min – max)): 1 h
- Tmax ([5]; 7.5 mg, MAD 7.5 mg q.d., Day 10, median (min – max)): 1 h
- half-life ([5]; 7.5 mg, t 1/2, MAD 7.5 mg q.d., Day 1, mean): 1.45 h
- half-life ([5]; 7.5 mg, t 1/2, MAD 7.5 mg q.d., Day 10, mean): 1.57 h
- AUC ([5]; 15 mg, AUC0‐24, MAD 15 mg q.d., Day 1, mean): 3.82 ng·h/mL
- AUC ([5]; 15 mg, AUC0‐24, MAD 15 mg q.d., Day 10, mean): 5.85 ng·h/mL
- Cmax ([5]; 15 mg, MAD 15 mg q.d., Day 1, mean): 1.96 ng/mL
- Cmax ([5]; 15 mg, MAD 15 mg q.d., Day 10, mean): 2.51 ng/mL
- Tmax ([5]; 15 mg, MAD 15 mg q.d., Day 1, median (min – max)): 1 h
- Tmax ([5]; 15 mg, MAD 15 mg q.d., Day 10, median (min – max)): 1 h
- half-life ([5]; 15 mg, t 1/2, MAD 15 mg q.d., Day 1, mean): 1.4 h
- half-life ([5]; 15 mg, t 1/2, MAD 15 mg q.d., Day 10, mean): 1.68 h
- AUC ([5]; 30 mg, AUC0‐24, MAD 30 mg q.d., Day 1, mean): 9.67 ng·h/mL
- AUC ([5]; 30 mg, AUC0‐24, MAD 30 mg q.d., Day 10, mean): 14.9 ng·h/mL
- Cmax ([5]; 30 mg, MAD 30 mg q.d., Day 1, mean): 6.25 ng/mL
- Cmax ([5]; 30 mg, MAD 30 mg q.d., Day 10, mean): 7.46 ng/mL
- Tmax ([5]; 30 mg, MAD 30 mg q.d., Day 1, median (min – max)): 0.75 h
- Tmax ([5]; 30 mg, MAD 30 mg q.d., Day 10, median (min – max)): 1 h
- half-life ([5]; 30 mg, t 1/2, MAD 30 mg q.d., Day 1, mean): 1.6 h
- half-life ([5]; 30 mg, t 1/2, MAD 30 mg q.d., Day 10, mean): 2.02 h
- AUC ([5]; 60 mg, AUC0‐24, MAD 60 mg q.d., Day 1, mean): 24.3 ng·h/mL
- AUC ([5]; 60 mg, AUC0‐24, MAD 60 mg q.d., Day 10, mean): 18.2 ng·h/mL
- Cmax ([5]; 60 mg, MAD 60 mg q.d., Day 1, mean): 8.47 ng/mL
- Cmax ([5]; 60 mg, MAD 60 mg q.d., Day 10, mean): 6.69 ng/mL
- Tmax ([5]; 60 mg, MAD 60 mg q.d., Day 1, median (min – max)): 1.25 h
- Tmax ([5]; 60 mg, MAD 60 mg q.d., Day 10, median (min – max)): 1.5 h
- half-life ([5]; 60 mg, t 1/2, MAD 60 mg q.d., Day 1, mean): 1.98 h
- half-life ([5]; 60 mg, t 1/2, MAD 60 mg q.d., Day 10, mean): 2.37 h
- AUC ([5]; 90 mg, AUC0‐24, MAD 90 mg q.d., Day 1, mean): 35.5 ng·h/mL
- AUC ([5]; 90 mg, AUC0‐24, MAD 90 mg q.d., Day 10, mean): 56.6 ng·h/mL
- Cmax ([5]; 90 mg, MAD 90 mg q.d., Day 1, mean): 19.3 ng/mL
- Cmax ([5]; 90 mg, MAD 90 mg q.d., Day 10, mean): 21.7 ng/mL
- Tmax ([5]; 90 mg, MAD 90 mg q.d., Day 1, median (min – max)): 1 h
- Tmax ([5]; 90 mg, MAD 90 mg q.d., Day 10, median (min – max)): 1.5 h
- half-life ([5]; 90 mg, t 1/2, MAD 90 mg q.d., Day 1, mean): 2.1 h
- half-life ([5]; 90 mg, t 1/2, MAD 90 mg q.d., Day 10, mean): 2.83 h
- Serious treatment-emergent adverse events (healthy volunteers; part A (SAD)): no serious treatment‐emergent adverse events
- Tolerability (healthy volunteers; part A (SAD), single doses 5-120 mg): well‐tolerated
- Severity of treatment-related TEAEs (healthy volunteers; part B (MAD), all combined dose groups): mild
- Diarrhea, participants with adverse event (healthy volunteers; [7]): 1
- Headache, participants with adverse event (healthy volunteers; [7]): 2
- Diarrhea, participants with adverse event (healthy volunteers; [8]): 1
- Headache, participants with adverse event (healthy volunteers; [8]): 1
- Diarrhea, participants with adverse event (healthy volunteers; [9]): 2
- Headache, participants with adverse event (healthy volunteers; [9]): 1
- Diarrhea, participants with adverse event (healthy volunteers; [10]): 0
- Headache, participants with adverse event (healthy volunteers; [10]): 0
- Diarrhea, participants with adverse event (healthy volunteers; [11]): 5
- Headache, participants with adverse event (healthy volunteers; [11]): 0
- Diarrhea, participants with adverse event (healthy volunteers; [12]): 9
- Headache, participants with adverse event (healthy volunteers; [12]): 4
- fraction unbound [6]: ~0.065
